Columns and labels:
Conditions in all cases: stereoisomer not certain
OR5G3 (Homo sapiens) = OR5G3 (Homo sapiens) (UniProt P0C626)
Procedure, shortened: (§1)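 Transient luciferase assays in mammalian cell lines were common, though methods varied by source. The values come from published papers and their supplementary material, with extra details from the original authors when needed. Responsive refers to a measured signal the original authors judged statistically different from baseline, and non-responsive (inactive) to the remainder.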

OR5H14 (Homo sapiens) = OR5H14 (Homo sapiens) (UniProt A6NHG9)
Procedure, shortened: as §1

OR5H15 (Homo sapiens) = OR5H15 (Homo sapiens) (UniProt A6NDH6)
Procedure, shortened: as §1

OR5H2 = tested on: OR5H2
Procedure, shortened: as §1

OR5H6 (Homo sapiens) = OR5H6 (Homo sapiens) (UniProt Q8NGV6)
Procedure, shortened: as §1

OR5H8 (Homo sapiens) = OR5H8 (Homo sapiens) (UniProt P0DN80)
Procedure, shortened: as §1

OR5I1 (Homo sapiens) = OR5I1 (Homo sapiens) (UniProt Q13606)
Procedure, shortened: as §1

OR5J2 (Homo sapiens) = OR5J2 (Homo sapiens) (UniProt Q8NH18)
Procedure, shortened: as §1

OR5K2 (Homo sapiens) = OR5K2 (Homo sapiens) (UniProt Q8NHB8)
Procedure, shortened: as §1

OR5K3 (Homo sapiens) = OR5K3 (Homo sapiens) (UniProt A6NET4)
Procedure, shortened: as §1

OR5K4 (Homo sapiens) = OR5K4 (Homo sapiens) (UniProt A6NMS3)
Procedure, shortened: as §1

OR5L1 (Homo sapiens) = OR5L1 (Homo sapiens) (UniProt Q8NGL2)
Procedure, shortened: as §1

OR5M1 (Homo sapiens) = OR5M1 (Homo sapiens) (UniProt Q8NGP8)
Procedure, shortened: as §1

OR5H1 (Homo sapiens) = OR5H1 (Homo sapiens) (UniProt A6NKK0)
Procedure, shortened: as §1

OR5H1 F17L A30T H56Q = tested on: OR5H1 F17L A30T H56Q
Procedure, shortened: as §1

OR5H1 T181N = tested on: OR5H1 T181N
Procedure, shortened: as §1

OR5H1 = tested on: OR5H1
Procedure, shortened: as §1

OR5K2 L197M = tested on: OR5K2 L197M
Procedure, shortened: as §1

OR5L2 (Homo sapiens) = OR5L2 (Homo sapiens) (UniProt Q8NGL0)
Procedure, shortened: as §1

Measured: odorant receptor agonist call;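 note: active if original authors judged signal statistically different from baseline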

OR5L1 (Homo sapiens), sequence (Q8NGL2 whole entry): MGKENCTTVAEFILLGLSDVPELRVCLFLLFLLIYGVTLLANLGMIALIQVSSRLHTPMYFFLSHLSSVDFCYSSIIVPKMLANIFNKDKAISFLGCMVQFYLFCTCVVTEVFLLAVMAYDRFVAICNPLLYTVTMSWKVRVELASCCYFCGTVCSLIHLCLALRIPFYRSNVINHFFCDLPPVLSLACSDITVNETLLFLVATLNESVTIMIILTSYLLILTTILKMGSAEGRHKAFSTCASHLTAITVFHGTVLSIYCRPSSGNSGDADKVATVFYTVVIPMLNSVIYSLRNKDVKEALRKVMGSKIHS
OR5K3 (Homo sapiens), sequence (A6NET4 whole entry): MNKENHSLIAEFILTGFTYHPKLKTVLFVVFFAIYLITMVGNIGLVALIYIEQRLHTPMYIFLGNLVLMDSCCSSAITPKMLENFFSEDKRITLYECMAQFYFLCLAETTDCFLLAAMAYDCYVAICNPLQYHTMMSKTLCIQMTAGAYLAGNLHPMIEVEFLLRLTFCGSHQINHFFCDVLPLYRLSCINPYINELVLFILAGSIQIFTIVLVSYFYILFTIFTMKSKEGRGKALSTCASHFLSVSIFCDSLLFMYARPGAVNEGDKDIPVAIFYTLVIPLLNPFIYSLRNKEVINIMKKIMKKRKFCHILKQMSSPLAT
OR5H6 (Homo sapiens), sequence (Q8NGV6 whole entry): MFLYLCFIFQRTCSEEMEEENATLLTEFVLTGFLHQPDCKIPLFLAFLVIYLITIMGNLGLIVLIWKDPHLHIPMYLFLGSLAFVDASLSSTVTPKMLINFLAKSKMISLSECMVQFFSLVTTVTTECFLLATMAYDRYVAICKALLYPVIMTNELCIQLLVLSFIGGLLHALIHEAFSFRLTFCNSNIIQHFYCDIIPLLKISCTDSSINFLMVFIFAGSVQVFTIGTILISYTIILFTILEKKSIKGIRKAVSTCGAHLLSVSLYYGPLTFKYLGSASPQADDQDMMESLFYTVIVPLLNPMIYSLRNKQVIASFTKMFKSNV
OR5K4 (Homo sapiens), sequence (A6NMS3 whole entry): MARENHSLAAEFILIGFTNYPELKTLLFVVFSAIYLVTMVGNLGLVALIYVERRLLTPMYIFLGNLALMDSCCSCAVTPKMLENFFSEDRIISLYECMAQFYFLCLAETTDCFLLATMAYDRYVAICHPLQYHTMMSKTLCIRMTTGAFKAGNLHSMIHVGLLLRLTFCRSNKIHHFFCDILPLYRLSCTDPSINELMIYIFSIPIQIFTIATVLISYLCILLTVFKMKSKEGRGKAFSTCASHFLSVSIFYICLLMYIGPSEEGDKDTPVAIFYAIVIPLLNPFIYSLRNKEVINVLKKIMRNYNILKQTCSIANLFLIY
OR5H2, sequence (as listed by the source): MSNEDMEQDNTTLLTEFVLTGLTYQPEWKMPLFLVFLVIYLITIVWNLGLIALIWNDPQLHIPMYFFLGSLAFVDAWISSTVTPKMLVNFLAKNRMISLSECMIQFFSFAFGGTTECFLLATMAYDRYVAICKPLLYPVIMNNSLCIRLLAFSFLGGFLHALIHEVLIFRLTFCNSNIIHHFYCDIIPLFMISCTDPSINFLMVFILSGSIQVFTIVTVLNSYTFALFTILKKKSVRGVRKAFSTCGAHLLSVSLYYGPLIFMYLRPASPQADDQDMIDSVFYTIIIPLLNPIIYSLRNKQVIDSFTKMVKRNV
OR5K2 (Homo sapiens), sequence (Q8NHB8 whole entry): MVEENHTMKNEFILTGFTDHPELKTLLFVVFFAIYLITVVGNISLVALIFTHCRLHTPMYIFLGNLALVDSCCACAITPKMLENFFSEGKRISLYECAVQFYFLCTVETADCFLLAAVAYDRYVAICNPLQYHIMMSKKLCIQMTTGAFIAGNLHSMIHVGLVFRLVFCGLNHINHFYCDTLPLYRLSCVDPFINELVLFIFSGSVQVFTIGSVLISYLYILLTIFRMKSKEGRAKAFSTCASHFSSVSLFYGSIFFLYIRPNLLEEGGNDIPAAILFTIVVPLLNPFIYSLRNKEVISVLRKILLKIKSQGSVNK
OR5I1 (Homo sapiens), sequence (Q13606 whole entry): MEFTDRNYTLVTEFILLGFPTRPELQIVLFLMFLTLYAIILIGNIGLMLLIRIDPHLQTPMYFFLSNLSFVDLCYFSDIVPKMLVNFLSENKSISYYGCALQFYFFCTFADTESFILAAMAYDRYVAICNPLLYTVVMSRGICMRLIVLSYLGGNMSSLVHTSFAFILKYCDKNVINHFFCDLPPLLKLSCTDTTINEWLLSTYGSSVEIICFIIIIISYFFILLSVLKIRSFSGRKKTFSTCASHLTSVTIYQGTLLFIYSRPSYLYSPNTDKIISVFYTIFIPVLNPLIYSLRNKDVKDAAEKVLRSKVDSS
OR5J2 (Homo sapiens), sequence (Q8NH18 whole entry): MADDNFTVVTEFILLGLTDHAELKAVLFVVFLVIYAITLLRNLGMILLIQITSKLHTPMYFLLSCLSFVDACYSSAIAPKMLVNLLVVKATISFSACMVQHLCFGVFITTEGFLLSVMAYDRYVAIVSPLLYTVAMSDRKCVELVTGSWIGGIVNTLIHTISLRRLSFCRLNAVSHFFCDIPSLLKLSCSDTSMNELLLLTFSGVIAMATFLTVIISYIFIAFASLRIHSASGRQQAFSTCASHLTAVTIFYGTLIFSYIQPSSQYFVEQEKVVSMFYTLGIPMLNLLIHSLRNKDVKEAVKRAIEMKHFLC
OR5H14 (Homo sapiens), sequence (A6NHG9 whole entry): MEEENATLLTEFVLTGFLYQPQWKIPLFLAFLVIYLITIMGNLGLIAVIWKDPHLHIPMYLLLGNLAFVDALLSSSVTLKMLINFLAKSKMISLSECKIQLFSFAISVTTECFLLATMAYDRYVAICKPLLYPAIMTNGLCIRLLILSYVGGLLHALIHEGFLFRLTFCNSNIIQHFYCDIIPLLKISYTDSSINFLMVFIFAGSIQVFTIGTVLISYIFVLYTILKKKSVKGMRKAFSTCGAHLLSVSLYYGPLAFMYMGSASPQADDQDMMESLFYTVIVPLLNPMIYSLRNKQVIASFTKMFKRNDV
OR5M1 (Homo sapiens), sequence (Q8NGP8 whole entry): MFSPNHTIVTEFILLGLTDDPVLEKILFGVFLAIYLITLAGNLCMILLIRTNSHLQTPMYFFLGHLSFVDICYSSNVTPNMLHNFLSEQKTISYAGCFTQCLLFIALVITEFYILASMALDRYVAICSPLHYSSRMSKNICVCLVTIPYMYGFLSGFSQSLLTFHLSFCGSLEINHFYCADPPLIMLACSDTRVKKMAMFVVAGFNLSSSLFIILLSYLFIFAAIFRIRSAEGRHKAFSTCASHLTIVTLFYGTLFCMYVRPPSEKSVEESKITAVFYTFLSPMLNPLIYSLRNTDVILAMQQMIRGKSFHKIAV
OR5H15 (Homo sapiens), sequence (A6NDH6 whole entry): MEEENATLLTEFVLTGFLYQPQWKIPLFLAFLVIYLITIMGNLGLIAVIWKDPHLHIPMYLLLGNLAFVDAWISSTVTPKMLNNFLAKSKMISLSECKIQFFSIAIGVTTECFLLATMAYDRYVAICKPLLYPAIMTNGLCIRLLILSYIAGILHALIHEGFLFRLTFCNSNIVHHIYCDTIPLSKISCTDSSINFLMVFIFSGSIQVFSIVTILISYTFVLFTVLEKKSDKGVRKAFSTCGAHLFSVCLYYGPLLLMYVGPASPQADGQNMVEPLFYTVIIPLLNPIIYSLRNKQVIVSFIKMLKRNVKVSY
OR5G3 (Homo sapiens), sequence (P0C626 whole entry): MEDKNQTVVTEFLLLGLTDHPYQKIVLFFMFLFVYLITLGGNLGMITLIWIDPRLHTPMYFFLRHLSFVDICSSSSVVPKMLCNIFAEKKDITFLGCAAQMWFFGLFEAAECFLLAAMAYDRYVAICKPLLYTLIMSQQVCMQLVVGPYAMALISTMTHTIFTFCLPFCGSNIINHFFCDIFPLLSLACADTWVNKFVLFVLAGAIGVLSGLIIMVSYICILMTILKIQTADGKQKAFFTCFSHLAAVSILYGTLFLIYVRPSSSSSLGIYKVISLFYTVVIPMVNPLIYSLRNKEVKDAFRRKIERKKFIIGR
OR5H8 (Homo sapiens), sequence (P0DN80 whole entry): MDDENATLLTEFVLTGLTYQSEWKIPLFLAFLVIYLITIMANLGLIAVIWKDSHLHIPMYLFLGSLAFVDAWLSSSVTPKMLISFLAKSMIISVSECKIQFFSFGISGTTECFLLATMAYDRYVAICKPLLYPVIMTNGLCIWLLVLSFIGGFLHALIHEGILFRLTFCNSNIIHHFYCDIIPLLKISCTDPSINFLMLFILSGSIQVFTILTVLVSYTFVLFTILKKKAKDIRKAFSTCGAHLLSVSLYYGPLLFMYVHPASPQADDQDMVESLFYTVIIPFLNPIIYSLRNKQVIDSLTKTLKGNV
OR5H1, sequence (as listed by the source): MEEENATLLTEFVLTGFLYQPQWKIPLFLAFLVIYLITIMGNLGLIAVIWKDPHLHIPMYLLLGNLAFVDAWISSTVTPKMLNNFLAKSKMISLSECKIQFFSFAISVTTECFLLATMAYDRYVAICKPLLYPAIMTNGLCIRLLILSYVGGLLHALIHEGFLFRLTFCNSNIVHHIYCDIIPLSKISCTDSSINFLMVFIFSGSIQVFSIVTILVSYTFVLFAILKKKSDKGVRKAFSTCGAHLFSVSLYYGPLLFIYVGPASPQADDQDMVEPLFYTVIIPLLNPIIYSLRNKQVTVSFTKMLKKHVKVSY
OR5K2 L197M, sequence (as listed by the source, stated change not applied): as the sequence (Q8NHB8 whole entry) above, with L197M counted along it

Cc1c([N+](=O)[O-])c(C)c([N+](=O)[O-])c(C(C)(C)C)c1[N+](=O)[O-]
not listed: OR5H1 (Homo sapiens) | OR5H1 F17L A30T H56Q | OR5H1 T181N | OR5H1 | OR5K2 L197M | OR5L2 (Homo sapiens)
inactive: all other assays above

C=CCOC(=O)Cc1ccccc1
not listed: OR5G3 (Homo sapiens) | OR5H8 (Homo sapiens)
inactive: all other assays above

Reference: the M2OR odorant receptor database
